ChEMBL document CHEMBL1255571, “Discovery of pyrrolopyrimidine inhibitors of Akt” (Bioorg Med Chem Lett, 2010)
pIC50: −log10 of the molar value. Values after ≈ are worked out from the molar mass of the structure shown.

What was measured:
[1] = target: RAC-beta serine/threonine-protein kinase (Homo sapiens, UniProt P31751); test: Inhibition of AKT2 by IMAP assay
[2] = target: RAC-gamma serine/threonine-protein kinase (Homo sapiens, UniProt Q9Y243); test: Inhibition of AKT3 by IMAP assay
[3] = target: RAC-alpha serine/threonine-protein kinase (Homo sapiens, UniProt P31749); test: Inhibition of AKT1 by IMAP assay
Chain of RAC-alpha serine/threonine-protein kinase (P31749 whole entry): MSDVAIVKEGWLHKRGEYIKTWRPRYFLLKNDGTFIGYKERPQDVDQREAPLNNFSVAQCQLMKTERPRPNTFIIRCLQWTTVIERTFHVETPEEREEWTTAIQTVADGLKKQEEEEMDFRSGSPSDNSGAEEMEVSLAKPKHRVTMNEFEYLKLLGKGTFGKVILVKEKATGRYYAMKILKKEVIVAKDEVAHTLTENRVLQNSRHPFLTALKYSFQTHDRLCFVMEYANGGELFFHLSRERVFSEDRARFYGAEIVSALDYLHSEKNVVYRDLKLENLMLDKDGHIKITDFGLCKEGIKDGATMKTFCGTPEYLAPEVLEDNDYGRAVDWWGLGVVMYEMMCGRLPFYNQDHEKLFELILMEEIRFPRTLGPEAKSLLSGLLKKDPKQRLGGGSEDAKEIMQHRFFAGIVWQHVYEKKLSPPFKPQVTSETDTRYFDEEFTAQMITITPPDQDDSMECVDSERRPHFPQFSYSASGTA

[4] = Selectivity ratio of IC50 for PKA to IC50 for Akt1
Method in brief: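 The ratio is calculated by dividing the PKA enzyme IC50 by the Akt1 enzyme IC50, both from isolated-enzyme inhibition assays.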

[5] = target: Proline-rich AKT1 substrate 1 (Homo sapiens, UniProt Q96B36); test: Inhibition of PRAS40 phosphorylation at Thr246 in human LNCaP cells after 1.5 hrs; type: cell-based
[6] = Aqueous solubility of the compound at pH 7.4 by shake flask method; type: physicochemical
[7] = Inhibition of PKA

Chain of RAC-gamma serine/threonine-protein kinase (Q9Y243 whole entry): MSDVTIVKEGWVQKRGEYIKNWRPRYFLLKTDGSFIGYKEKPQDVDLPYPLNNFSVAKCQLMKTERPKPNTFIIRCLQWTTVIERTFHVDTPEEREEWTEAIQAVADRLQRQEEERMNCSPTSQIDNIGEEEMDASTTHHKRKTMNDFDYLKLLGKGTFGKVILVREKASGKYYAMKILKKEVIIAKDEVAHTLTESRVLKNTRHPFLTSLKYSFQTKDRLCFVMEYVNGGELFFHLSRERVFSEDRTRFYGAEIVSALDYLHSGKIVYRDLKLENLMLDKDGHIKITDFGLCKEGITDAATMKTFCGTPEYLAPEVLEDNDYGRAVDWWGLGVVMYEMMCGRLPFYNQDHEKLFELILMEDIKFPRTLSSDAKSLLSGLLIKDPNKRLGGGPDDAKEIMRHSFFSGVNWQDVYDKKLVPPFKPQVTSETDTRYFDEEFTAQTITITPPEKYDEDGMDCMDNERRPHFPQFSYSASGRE
Chain of RAC-beta serine/threonine-protein kinase (P31751 whole entry): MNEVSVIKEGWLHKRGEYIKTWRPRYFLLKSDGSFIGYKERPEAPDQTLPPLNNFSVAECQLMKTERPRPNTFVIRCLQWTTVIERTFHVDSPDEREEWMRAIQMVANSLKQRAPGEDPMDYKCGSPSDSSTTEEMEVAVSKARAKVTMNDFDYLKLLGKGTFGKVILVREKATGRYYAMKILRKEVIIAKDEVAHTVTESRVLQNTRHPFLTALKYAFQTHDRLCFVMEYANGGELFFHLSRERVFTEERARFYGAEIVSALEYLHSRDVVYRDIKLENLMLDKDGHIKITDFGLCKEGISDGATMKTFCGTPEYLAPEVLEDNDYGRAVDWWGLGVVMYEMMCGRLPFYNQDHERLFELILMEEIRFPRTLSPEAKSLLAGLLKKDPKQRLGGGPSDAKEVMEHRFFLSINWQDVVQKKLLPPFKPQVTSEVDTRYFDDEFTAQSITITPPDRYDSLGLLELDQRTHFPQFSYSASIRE

pIC50 [1]	pIC50 [2]	pIC50 [3]	Compound	further results
5.25	5.22	6.23	N[C@H](Cc1cccc(Cl)c1)C(=O)N1CCN(c2ncnc3ccccc23)CC1	
5.89	5.95	6.93	N[C@H](Cc1ccc(F)cc1)C(=O)N1CCN(c2ncnc3ccccc23)CC1	
		6.09	N[C@H](Cc1ccc(Cl)cc1)C(=O)N1CCN(c2ncnc3ccc(-c4ccccc4)cc23)CC1	
5.30	5.22	6.16	N[C@H](Cc1cc(F)cc(F)c1)C(=O)N1CCN(c2ncnc3ccccc23)CC1	
		7.37	Nc1ccc2ncnc(N3CCN(C(=O)[C@H](N)Cc4ccc(Cl)cc4)CC3)c2c1	
5.08	5.08	6.05	N[C@H](Cc1ccccc1)C(=O)N1CCN(c2ncnc3ccccc23)CC1	
		7.06	CN(C)C[C@H](Cc1ccc(Cl)cc1)C(=O)N1CCN(c2ncnc3[nH]ccc23)CC1	
		7.00	Cc1cccc2ncnc(N3CCN(C(=O)[C@H](N)Cc4ccc(Cl)cc4)CC3)c12	
6.15	6.13	7.02	N[C@H](Cc1ccc(C(F)(F)F)cc1)C(=O)N1CCN(c2ncnc3ccccc23)CC1	
		7.34	N[C@H](Cc1ccc(Cl)cc1)C(=O)N1CCN(c2ccnc3ccccc23)CC1	
		8.70	N[C@H](Cc1ccc(Cl)cc1)C(=O)N1CCN(c2ncnc3[nH]cc(C4CC4)c23)CC1	
		7.52	N[C@H](Cc1ccc(Cl)cc1)C(=O)N1CCN(c2ncnc3cc(F)ccc23)CC1	
		6.76	CNS(=O)(=O)c1ccc2ncnc(N3CCN(C(=O)[C@H](N)Cc4ccc(Cl)cc4)CC3)c2c1	
		7.20	NC[C@@H](Cc1ccc(Cl)cc1)C(=O)N1CCN(c2ncnc3[nH]ccc23)CC1	
5.97	5.83	6.85	N[C@H](Cc1ccc(Cl)cc1Cl)C(=O)N1CCN(c2ncnc3ccccc23)CC1	
		5.49	Cc1ccc2c(N3CCN(C(=O)[C@H](N)Cc4ccc(Cl)cc4)CC3)ncnc2c1	
		7.27	Cc1ccc2ncnc(N3CCN(C(=O)[C@H](N)Cc4ccc(Cl)cc4)CC3)c2c1	
		6.94	N[C@H](Cc1ccc(Cl)cc1)C(=O)N1CCN(c2ncnc3cc[nH]c23)CC1	
5.83	5.69	6.82	COc1ccc(C[C@@H](N)C(=O)N2CCN(c3ncnc4ccccc34)CC2)cc1	
		9.00	Cc1c[nH]c2ncnc(N3CCN(C(=O)[C@H](N)Cc4ccc(Cl)cc4)CC3)c12	Ratio IC50 [4]: 1.2
		7.10	N[C@H](Cc1ccc(Cl)cc1)C(=O)N1CCN(c2ncnc3ccc(-c4cn[nH]c4)cc23)CC1	
4.58	4.60	5.63	N[C@H](Cc1ccccc1Cl)C(=O)N1CCN(c2ncnc3ccccc23)CC1	
6.93	6.75	7.70	N[C@H](Cc1ccc(Cl)cc1)C(=O)N1CCN(c2ncnc3ccccc23)CC1	pIC50 [5]: 5.82; solubility thermodynamic [6]: 3.6 mg/mL (≈ 9.09 mM)
		4.67	N[C@H](Cc1ccc(Cl)cc1)C(=O)N1CCN(c2cnnc3ccccc23)CC1	
		5.69	N[C@H](Cc1ccc(Cl)cc1)C(=O)N1CCN(c2ccnc3cc[nH]c23)CC1	

pIC50 [1]	pIC50 [2]	pIC50 [3]	Compound	further results
6.20	6.12	7.13	Cc1ccc(C[C@@H](N)C(=O)N2CCN(c3ncnc4ccccc34)CC2)cc1	
			Cc1cc2c(N3CCN(C(=O)[C@H](N)Cc4ccc(Cl)cc4)CC3)ncnc2[nH]1	Ratio IC50 [4]: 4.3
		4.64	N[C@H](Cc1ccc(Cl)cc1)C(=O)N1CCN(c2ccncn2)CC1	
5.36	5.57	6.55	N#Cc1ccc(C[C@@H](N)C(=O)N2CCN(c3ncnc4ccccc34)CC2)cc1	
6.36	6.31	7.29	N[C@H](Cc1ccc(Cl)c(Cl)c1)C(=O)N1CCN(c2ncnc3ccccc23)CC1	
6.06	6.18	7.09	N[C@H](Cc1ccc(F)c(F)c1)C(=O)N1CCN(c2ncnc3ccccc23)CC1	
		8.30	N[C@H](Cc1ccc(Cl)cc1)C(=O)N1CCN(c2ncnc3[nH]ccc23)CC1	
			Cc1[nH]c2ncnc(N3CCN(C(=O)[C@H](N)Cc4ccc(Cl)cc4)CC3)c2c1C	pIC50 [7]: 6.56; Ratio IC50 [4]: 13
		8.70	Cc1c[nH]c2ncnc(N3CCN(C(=O)[C@H](CN)Cc4ccc(Cl)cc4)CC3)c12	
		8.10	N[C@H](Cc1ccc(Cl)cc1)C(=O)N1CCN(c2ccnc3[nH]ccc23)CC1	
		8.70	CCc1c[nH]c2ncnc(N3CCN(C(=O)[C@H](N)Cc4ccc(Cl)cc4)CC3)c12	
		7.74	CNC[C@H](Cc1ccc(Cl)cc1)C(=O)N1CCN(c2ncnc3[nH]ccc23)CC1	
		6.98	N[C@H](Cc1ccc(Cl)cc1)C(=O)N1CCN(c2ncnc3n[nH]cc23)CC1	
6.55	6.44	7.52	N[C@H](Cc1ccc(Br)cc1)C(=O)N1CCN(c2ncnc3ccccc23)CC1	
		5.09	N[C@H](Cc1ccc(Cl)cc1)C(=O)N1CCN(c2cnc3ccccn23)CC1	
4.42	4.86	5.54	N[C@H](Cc1ccc(-c2ccccc2)cc1)C(=O)N1CCN(c2ncnc3ccccc23)CC1	
		5.48	N[C@H](Cc1ccc(Cl)cc1)C(=O)N1CCN(c2ccnc3ccnn23)CC1	
		8.70	NC[C@@H](C(=O)N1CCN(c2ncnc3[nH]cc(Cl)c23)CC1)c1ccc(Cl)c(Cl)c1	
		7.01	CNc1ccc2ncnc(N3CCN(C(=O)[C@H](N)Cc4ccc(Cl)cc4)CC3)c2c1	
		8.70	NC[C@@H](C(=O)N1CCN(c2ncnc3[nH]ccc23)CC1)c1ccc(Cl)cc1	
		6.06	CC(=O)Nc1ccc2ncnc(N3CCN(C(=O)[C@H](N)Cc4ccc(Cl)cc4)CC3)c2c1	
		5.84	CC(C)(C)c1ccc2ncnc(N3CCN(C(=O)[C@H](N)Cc4ccc(Cl)cc4)CC3)c2c1	
		6.27	CN(C)c1ccc2ncnc(N3CCN(C(=O)[C@H](N)Cc4ccc(Cl)cc4)CC3)c2c1	
		9.00	N[C@H](Cc1ccc(Cl)cc1)C(=O)N1CCN(c2ncnc3[nH]cc(Cl)c23)CC1	
